In ChEMBL document CHEMBL5034008, “Diversity-Oriented A3-Macrocyclization for Studying Influences of Ring-Size and Shape of Cyclic Peptides: CD36 Receptor Modulators” (J Med Chem, 2021):
Non-standard residues stand in square brackets, D forms with d. Residues, ends and D or L forms follow the SMILES beside them. ξ: configuration not given here. *: point of attachment. X1 = CCCCCCCCCCCCCCCC(=O)OCC(C*)OC(=O)CCCCCCCCCCCCCCC; ξC = NC(CS)C(=O)O

Key:
Platelet glycoprotein 4 = Platelet glycoprotein 4 (Rattus norvegicus, UniProt Q07969); assay: Displacement of [125I]-Tyr-Bpa-Ala-hexarelin from rat CD36 receptor in heart tissue membrane incubated for 60 mins by competitive receptor binding assay; assay type: cell membranes
Chain of Platelet glycoprotein 4 (Q07969 whole entry): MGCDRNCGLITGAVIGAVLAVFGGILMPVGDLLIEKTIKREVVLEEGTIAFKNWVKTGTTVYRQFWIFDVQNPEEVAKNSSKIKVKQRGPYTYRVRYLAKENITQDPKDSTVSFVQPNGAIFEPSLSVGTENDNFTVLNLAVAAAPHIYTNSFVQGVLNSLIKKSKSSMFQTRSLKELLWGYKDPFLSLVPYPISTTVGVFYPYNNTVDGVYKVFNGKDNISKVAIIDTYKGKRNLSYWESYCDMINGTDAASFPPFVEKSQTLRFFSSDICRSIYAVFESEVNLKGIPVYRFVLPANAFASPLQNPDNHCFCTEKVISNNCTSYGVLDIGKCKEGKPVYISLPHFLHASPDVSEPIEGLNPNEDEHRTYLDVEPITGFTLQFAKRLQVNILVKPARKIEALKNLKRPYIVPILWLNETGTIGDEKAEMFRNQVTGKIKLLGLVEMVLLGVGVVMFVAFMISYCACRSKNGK
In short: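 Rat heart membranes (50 μg) incubated in the dark with 250,000 cpm [125I]-Tyr-Bpa-Ala-hexarelin in 50 mM Tris-HCl pH 7.4, 2 mM EGTA, 0.05% bacitracin, with competitor at 0.1–10 μM; hexarelin as reference. Nonspecific binding defined with 50 μM peptide. 60 min at 22 °C, then UV photolysis at 365 nm for 15 min at 4 °C. Pellets resolved on 7.5% SDS-PAGE.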

[1] = molecular target: Platelet glycoprotein 4 (Mus musculus) (UniProt Q08857); assay: Modulation of CD36 receptor in mouse RAW 264.7 cells assessed as inhibition of R-FSL-1-induced NO production at competitive receptor binding assay IC50 concentration pretreated for 30 mins followed by R-FSL-1 stimulation measured after 19 hrs by fluorescence plate reader assay relative to R-FSL-1; assay type: cell-based; parameters: scale not given: the % may be the effect or the level left
Chain of Platelet glycoprotein 4 (Mus musculus) (Q08857 whole entry): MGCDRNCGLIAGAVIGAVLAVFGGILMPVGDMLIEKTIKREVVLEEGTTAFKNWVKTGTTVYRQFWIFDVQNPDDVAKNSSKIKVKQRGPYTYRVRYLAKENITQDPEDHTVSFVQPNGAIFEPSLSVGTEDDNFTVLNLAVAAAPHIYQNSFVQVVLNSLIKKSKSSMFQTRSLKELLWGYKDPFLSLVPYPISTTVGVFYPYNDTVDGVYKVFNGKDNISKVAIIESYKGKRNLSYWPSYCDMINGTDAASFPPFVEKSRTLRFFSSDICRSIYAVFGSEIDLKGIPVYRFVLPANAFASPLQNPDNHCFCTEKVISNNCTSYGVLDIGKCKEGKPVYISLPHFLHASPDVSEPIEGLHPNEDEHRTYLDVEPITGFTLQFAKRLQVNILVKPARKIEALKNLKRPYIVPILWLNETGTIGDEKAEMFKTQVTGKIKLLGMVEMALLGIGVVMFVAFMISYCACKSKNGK

[2] = molecular target: Platelet glycoprotein 4 (Mus musculus) (UniProt Q08857); assay: Modulation of CD36 receptor in mouse BMA3.1A7 cells assessed as inhibition of R-FSL-1-induced IL-1beta production at competitive receptor binding assay IC50 concentration pretreated for 30 mins followed by R-FSL-1 stimulation measured after 4 hrs by ELISA relative to R-FSL-1; assay type: cell-based; parameters: scale not given: the % may be the effect or the level left; settings: time 4.5 hrs
[3] = molecular target: Platelet glycoprotein 4 (Mus musculus) (UniProt Q08857); assay: Modulation of CD36 receptor in mouse RAW 264.7 cells assessed as inhibition of R-FSL-1-induced NO production pretreated for 30 mins followed by R-FSL-1 stimulation measured after 1140 min by fluorescence plate reader assay; assay type: cell-based; settings: RAW264.7, filed as modulator, time 1170.0 min
In short: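 RAW 264.7 cells seeded at 1.5 × 10^5 per well in DMEM with pen/strep. After 2 h, medium changed to DMEM with 0.2% BSA containing peptide. Cells stimulated with R-FSL-1 at 300 ng/mL for 19 h. Nitrite in 25 μL supernatant reacted with 0.5 μg 2,3-diaminonaphthalene in 50 mM phosphate pH 7.5, 15 min at room temperature in the dark, stopped with NaOH. Fluorescence read.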

[4] = molecular target: Platelet glycoprotein 4 (Mus musculus) (UniProt Q08857); assay: Modulation of CD36 receptor in mouse BMA3.1A7 cells assessed as inhibition of R-FSL-1-induced IL-1beta production […] measured after 4 hrs by ELISA; assay type: cell-based; settings: filed as modulator, time 4.5 hrs
[5] = molecular target: Platelet glycoprotein 4 (Mus musculus) (UniProt Q08857); assay: Modulation of CD36 receptor in mouse RAW 264.7 cells assessed as inhibition of R-FSL-1-induced CCl-2 production at competitive receptor binding assay IC50 concentration pretreated for 30 mins followed by R-FSL-1 stimulation measured after 19 hrs by ELISA relative to R-FSL-1; assay type: cell-based; parameters: scale not given: the % may be the effect or the level left
[6] = molecular target: Platelet glycoprotein 4 (Mus musculus) (UniProt Q08857); assay: Modulation of CD36 receptor in mouse RAW 264.7 cells assessed as inhibition of R-FSL-1-induced TNFalpha production at competitive receptor binding assay IC50 concentration pretreated for 30 mins followed by R-FSL-1 stimulation measured after 19 hrs by ELISA relative to R-FSL-1; assay type: cell-based; parameters: scale not given: the % may be the effect or the level left; settings: RAW264.7, time 19.5 hrs
[7] = molecular target: Platelet glycoprotein 4 (Mus musculus) (UniProt Q08857); assay: Modulation of CD36 receptor in mouse RAW 264.7 cells assessed as inhibition of R-FSL-1-induced TNFalpha production pretreated for 30 mins followed by R-FSL-1 stimulation measured after 4 hrs by ELISA; assay type: cell-based; settings: RAW264.7, filed as modulator, time 4.5 hrs
In short: (§1)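 RAW 264.7 cells seeded at 1.5 × 10^5 per well and weaned overnight in DMEM with 1% pen/strep. Medium then changed to DMEM with 0.2% BSA. Cells pretreated 30 min with peptide at 10^-7 M, with linear [azaTyr4]-GHRP-6 as reference. Stimulated with R-FSL-1 at 300 ng/mL for 4 h at 37 °C. TNF-α or CCL-2 in supernatant measured by ELISA. Inhibition % = (FSL-1 − treated)/(FSL-1 − basal) × 100.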

[8] = molecular target: Platelet glycoprotein 4 (Mus musculus) (UniProt Q08857); assay: Modulation of CD36 receptor in mouse RAW 264.7 cells assessed as inhibition of R-FSL-1-induced CCL-2 production pretreated for 30 mins followed by R-FSL-1 stimulation measured after 4 hrs by ELISA; assay type: cell-based; settings: RAW264.7, filed as modulator, time 4.5 hrs; in short: as §1
[9] = RAW264.7, filed as modulator, time 19.5 hrs

SMILES: C[C@H](N)C(=O)NN1C/C=C\CN(CC2CC2)CCCC[C@@H](C(N)=O)NC(=O)[C@@H](Cc2ccccc2)NC(=O)[C@H](Cc2c[nH]c3ccccc23)NC(=O)[C@H](C)NC(=O)[C@@H](Cc2c[nH]c3ccccc23)NC1=O
- IC50 (Platelet glycoprotein 4): 9.05 µM
- Activity ([1]; RAW264.7, time 1170.0 min): 12%
- Activity [2]: 9%
- Activity [3]: 2.57 µM
- Activity [4]: 312 pmol
- Activity ([5]; RAW264.7, time 19.5 hrs): 23%
- Activity [6]: 3%
- Activity [7]: 4820 pmol
- Activity [8]: 903 pmol

SMILES: C=CCN1CC#CCN(NC(=O)[C@H](C)N)C(=O)N[C@H](Cc2c[nH]c3ccccc23)C(=O)N[C@@H](C)C(=O)N[C@@H](Cc2c[nH]c3ccccc23)C(=O)N[C@H](Cc2ccccc2)C(=O)N[C@H](C(N)=O)CCC1
- IC50 (Platelet glycoprotein 4): 13.1 µM
- Activity ([1]; RAW264.7, time 1170.0 min): 15%
- Activity [2]: 0%
- Activity [3]: 2.52 µM
- Activity [4]: 411 pmol
- Activity ([5]; RAW264.7, time 19.5 hrs): 15%
- Activity [6]: 8%
- Activity [7]: 4650 pmol
- Activity [8]: 971 pmol

SMILES: C=CCN1CC#CCN(NC(=O)[C@H](C)N)C(=O)N[C@H](Cc2c[nH]c3ccccc23)C(=O)N[C@@H](C)C(=O)N[C@@H](Cc2c[nH]c3ccccc23)C(=O)N[C@H](Cc2ccccc2)C(=O)N[C@H](C(N)=O)CC1
- IC50 (Platelet glycoprotein 4): 4.75 µM
- Activity ([1]; RAW264.7, time 1170.0 min): 27%
- Activity ([2]; filed as modulator): 41%
- Activity [3]: 2.26 µM
- Activity [4]: 271 pmol
- Activity ([5]; RAW264.7, time 19.5 hrs): 28%
- Activity [6]: 19%
- Activity [7]: 4180 pmol
- Activity [8]: 857 pmol

SMILES: CCCCCCCCCCCCCCCC(=O)OCC(CSCC(N)C(=O)NCC(=O)N[C@@H](CC(=O)O)C(=O)N1CCC[C@H]1C(=O)N[C@@H](CCCCN)C(=O)N[C@@H](Cc1cnc[nH]1)C(=O)N1CCC[C@H]1C(=O)N[C@@H](CCCCN)C(=O)N[C@@H](CO)C(=O)N[C@@H](Cc1ccccc1)C(=O)O)OC(=O)CCCCCCCCCCCCCCC (some centres undefined) (H-[ξC](X1)GDPKHPKSF-OH)
- Activity [3]: 2.82 µM
- Activity [4]: 410 pmol
- Activity [7]: 4970 pmol
- Activity [8]: 1100 pmol

SMILES: C=CCN1CC#CCN(NC(C)=O)C(=O)N[C@H](Cc2c[nH]c3ccccc23)C(=O)N[C@@H](C)C(=O)N[C@@H](Cc2c[nH]c3ccccc23)C(=O)N[C@H](Cc2ccccc2)C(=O)N[C@H](C(N)=O)CCCC1
- Activity ([1]; RAW264.7, time 1170.0 min): 18%
- Activity [2]: 18%
- Activity [3]: 2.45 µM
- Activity [4]: 351 pmol
- Activity ([5]; RAW264.7, time 19.5 hrs): 36%
- Activity [6]: 10%
- Activity [7]: 4560 pmol
- Activity [8]: 785 pmol

SMILES: C=CCN1CC#CCN(NC(=O)[C@H](C)NC(C)=O)C(=O)N[C@H](Cc2c[nH]c3ccccc23)C(=O)N[C@@H](C)C(=O)N[C@@H](Cc2c[nH]c3ccccc23)C(=O)N[C@H](Cc2ccccc2)C(=O)N[C@H](C(N)=O)CCCC1
- Activity ([1]; RAW264.7, time 1170.0 min): 23%
- Activity [2]: 32%
- Activity [3]: 2.35 µM
- Activity [4]: 304 pmol
- Activity [5, 9]: 45%
- Activity [6]: 22%
- Activity [7]: 4040 pmol
- Activity [8]: 707 pmol

SMILES: C[C@H](N)C(=O)NN1CC#CCN(CC2CC2)CCCC[C@@H](C(N)=O)NC(=O)[C@@H](Cc2ccccc2)NC(=O)[C@H](Cc2c[nH]c3ccccc23)NC(=O)[C@H](C)NC(=O)[C@@H](Cc2c[nH]c3ccccc23)NC1=O
- IC50 (Platelet glycoprotein 4): 3.06 µM
- Activity ([1]; RAW264.7, time 1170.0 min): 14%
- Activity [2]: 13%
- Activity [3]: 2.53 µM
- Activity [4]: 366 pmol
- Activity ([5]; RAW264.7, time 19.5 hrs): 21%
- Activity [6]: 8%
- Activity [7]: 4620 pmol
- Activity [8]: 984 pmol

SMILES: C=CCN1CC#CCN(NC(=O)[C@H](C)N)C(=O)N[C@@H](C)C(=O)N[C@@H](Cc2c[nH]c3ccccc23)C(=O)N[C@H](Cc2ccccc2)C(=O)N[C@H](C(N)=O)CCC1
- IC50 (Platelet glycoprotein 4): 22.8 µM
- Activity ([1]; RAW264.7, time 1170.0 min): 0%
- Activity [2]: 9%
- Activity [3]: 2.81 µM
- Activity [4]: 381 pmol
- Activity ([5]; RAW264.7, time 19.5 hrs): 8%
- Activity [6]: 5%
- Activity [7]: 4760 pmol
- Activity [8]: 1030 pmol

SMILES: C=CCN1CC#CCN(N)C(=O)N[C@H](Cc2c[nH]c3ccccc23)C(=O)N[C@@H](C)C(=O)N[C@@H](Cc2c[nH]c3ccccc23)C(=O)N[C@H](Cc2ccccc2)C(=O)N[C@H](C(N)=O)CCCC1
- IC50 (Platelet glycoprotein 4): > 50 µM
- Activity ([1]; RAW264.7, time 1170.0 min): 5%
- Activity [2]: 7%
- Activity [3]: 2.72 µM
- Activity [4]: 388 pmol
- Activity ([5]; RAW264.7, time 19.5 hrs): 6%
- Activity [6]: 2%
- Activity [7]: 4900 pmol
- Activity [8]: 1040 pmol

SMILES: C=CCN1CC#CCN(NC(=O)[C@H](C)N)S(=O)(=O)N[C@H](Cc2c[nH]c3ccccc23)C(=O)N[C@@H](C)C(=O)N[C@@H](Cc2c[nH]c3ccccc23)C(=O)N[C@H](Cc2ccccc2)C(=O)N[C@H](C(N)=O)CCCC1
- IC50 (Platelet glycoprotein 4): 10.2 µM
- Activity ([1]; RAW264.7, time 1170.0 min): 4%
- Activity [2]: 6%
- Activity [3]: 2.74 µM
- Activity [4]: 378 pmol
- Activity ([5]; RAW264.7, time 19.5 hrs): 15%
- Activity [6]: -4%
- Activity [7]: 5120 pmol
- Activity [8]: 969 pmol

SMILES: C=CCN1CC#CCN(NC(=O)[C@H](C)N)C(=O)N[C@@H](C)C(=O)N[C@@H](Cc2c[nH]c3ccccc23)C(=O)N[C@H](Cc2ccccc2)C(=O)N[C@H](C(N)=O)CCCC1
- Activity ([1]; RAW264.7, filed as modulator, time 1170.0 min): 25%
- Activity [2]: 35%
- Activity [3]: 2.3 µM
- Activity [4]: 291 pmol
- Activity ([5]; RAW264.7, time 19.5 hrs): 39%
- Activity [6]: 27%
- Activity [7]: 3840 pmol
- Activity [8]: 758 pmol

SMILES: C=CCN1CC#CCN(NC(=O)[C@H](C)N)C(=O)N[C@H](Cc2c[nH]c3ccccc23)C(=O)N[C@@H](C)C(=O)N[C@@H](Cc2c[nH]c3ccccc23)C(=O)N[C@H](Cc2ccccc2)C(=O)N[C@H](C(N)=O)CCCC1
- IC50 (Platelet glycoprotein 4): 0.1 µM
- Activity ([1]; RAW264.7, time 1170.0 min): 35%
- Activity ([2]; filed as modulator): 46%
- Activity [3]: 2.11 µM
- Activity [4]: 253 pmol
- Activity [5, 9]: 50%
- Activity [6]: 25%
- Activity [7]: 3940 pmol
- Activity [8]: 672 pmol

SMILES: CCCN1CC#CCN(NC(=O)[C@H](C)N)C(=O)N[C@H](Cc2c[nH]c3ccccc23)C(=O)N[C@@H](C)C(=O)N[C@@H](Cc2c[nH]c3ccccc23)C(=O)N[C@H](Cc2ccccc2)C(=O)N[C@H](C(N)=O)CCCC1
- IC50 (Platelet glycoprotein 4): 1.86 µM
- Activity ([1]; RAW264.7, time 1170.0 min): 4%
- Activity [2]: 29%
- Activity [3]: 2.75 µM
- Activity [4]: 313 pmol
- Activity ([5]; RAW264.7, time 19.5 hrs): 13%
- Activity [6]: 12%
- Activity [7]: 4460 pmol
- Activity [8]: 918 pmol
